Measurements reported in ChEMBL document CHEMBL4765243, “Discovery of Novel Bromophenol-Thiosemicarbazone Hybrids as Potent Selective Inhibitors of Poly(ADP-ribose) Polymerase-1 (PARP-1) for Use in Cancer” (J Med Chem, 2019).
Active and inactive are the calls of the source. No cut-off for these calls is given here.

Key:
HepG2 [1] = assay: Antiproliferative activity against human HepG2 cells assessed as cell growth inhibition at 20 uM incubated for 48 hrs by MTT assay relative to control; assay type: functional
Caco-2 = assay: Antiproliferative activity against human Caco-2 cells assessed as cell growth inhibition at 20 uM incubated for 48 hrs by MTT assay relative to control; assay type: functional
HepG2 [2] = assay: Antiproliferative activity against human HepG2 cells assessed as cell growth inhibition incubated for 48 hrs by MTT assay; assay type: functional, cell-based; conditions: HepG2, 48 h
How it was run: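 Cells seeded in 96-well plates and exposed to compounds for 48 h; viability read by MTT. Each experiment repeated three times. SK-OV-3 grown in McCOY's 5A, Bel-7402 and HL-7702 in RPMI-1640, HepG2 in DMEM, Caco-2 in MEM.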

[3] = biological target: T1, Poly [ADP-ribose] polymerase 1 (Homo sapiens, UniProt P09874); assay: Inhibition of human recombinant GST-tagged PARP-1 expressed in Escherichia coli assessed as reduction in NAD+-dependent ADP ribosylation incubated for 30 mins in presence and NAD by resazurin dye based fluorescence analysis
[4] = biological target: Poly [ADP-ribose] polymerase 2 (Homo sapiens, UniProt Q9UGN5); assay: Inhibition of human recombinant N-terminal GST-tagged PARP-2 expressed in Baculovirus infected Sf9 cells assessed as reduction in NAD+-dependent ADP ribosylation using histone mixture (H2A and H2B) as substrate in presence of activated DNA incubated for 30 mins by chemiluminescence assay
[5] = Selectivity index, ratio of IC50 for inhibition of human recombinant N-terminal GST-tagged PARP-2 to IC50 for inhibition of human recombinant GST-tagged PARP-1
[6] = biological target: T1, Poly [ADP-ribose] polymerase 1; assay: Inhibition of PARP-1 in human SKOV3 cells assessed as decrease in MCM3 protein expression level at 2.5 to 10 uM incubated for 48 hrs by western blot analysis; assay type: cell-based; conditions: SK-OV-3, dose 2.5-10 µM
How it was run: (§1)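 SK-OV-3 cells were grown in McCOY's 5A, seeded in 6-well plates and treated for 48 h. Lysate proteins were separated by 8-15 % SDS-PAGE and transferred to PVDF membranes. Membranes were blocked in 5 % nonfat milk, probed with primary antibody overnight at 4 °C and with HRP secondary antibody for 1 h at room temperature, then detected by enhanced chemiluminescence. Images are representative of 3 independent experiments.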

[7] = biological target: T1, Poly [ADP-ribose] polymerase 1; assay: Inhibition of PARP-1 in human SKOV3 cells assessed as decrease in MCM7 protein expression level at 2.5 to 10 uM incubated for 48 hrs by western blot analysis; assay type: cell-based; conditions: SK-OV-3, dose 2.5-10 µM; how it was run: as §1
[8] = biological target: T1, Poly [ADP-ribose] polymerase 1; assay: Inhibition of PARP-1 in human SKOV3 cells assessed as inhibition of H2O2-induced poly-ADP ribose formation preincubated for 4 hrs followed by H2O2 addition and incubated overnight by Alexa Fluor 488 staining based confocal microscopic analysis; assay type: cell-based; conditions: SK-OV-3, in the assay text read “incubated for 5 mins” for “incubated overnight”
How it was run: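 SK-OV-3 cells were seeded in 96-well plates and grown for 24 h, exposed to compound for 4 h, then to 10 mM H2O2 for 5 min. Cells were fixed and incubated with anti-PAR primary antibody overnight at 4 °C, then with Alexa Fluor 488 secondary antibody. Nuclei were stained with 1 % DAPI and imaged by confocal microscopy.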

SK-OV-3 [9] = assay: Induction of apoptosis in human SKOV3 cells assessed as increase in Bax expression at 2.5 to 10 uM incubated for 48 hrs by western blot analysis; assay type: functional, cell-based; conditions: dose 2.5-10 µM
SK-OV-3 [10] = assay: Induction of apoptosis in human SKOV3 cells assessed as decrease in Bcl-2 expression at 2.5 to 10 uM incubated for 48 hrs by western blot analysis; assay type: functional, cell-based; conditions: dose 2.5-10 µM
SK-OV-3 [11] = assay: Induction of ROS generation in human SKOV3 cells assessed as fold increase in ROS level at 5 uM incubated for 48 hrs by DCFH-DA staining based flow cytometry relative to control; assay type: functional
SK-OV-3 [12] = assay: Induction of ROS generation in human SKOV3 cells assessed as fold increase in ROS level at 10 uM incubated for 48 hrs by DCFH-DA staining based flow cytometry relative to control; assay type: functional
SK-OV-3 [13] = assay: Induction of autophagy in human SKOV3 cells assessed as LC3-I protein expression at 10 uM incubated for 48 hrs by western blot analysis; assay type: functional, cell-based
How it was run: (§2)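 SK-OV-3 cells in 6-well plates treated 48 h. Lysates separated by 8-15% SDS-PAGE and transferred to PVDF. Membranes blocked in 5% milk and probed overnight at 4 °C with LC3 or Beclin 1 antibodies. HRP secondary applied 1 h at room temperature; detection by ECL.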

SK-OV-3 [14] = assay: Induction of autophagy in human SKOV3 cells assessed as LC3-II protein expression at 10 uM incubated for 48 hrs by western blot analysis; assay type: functional, cell-based; how it was run: as §2
SK-OV-3 [15] = assay: Antitumor activity against human SKOV3 cells xenografted in Balb/c nude mouse assessed as reduction in Ki67 expression in tumor at 25 to 50 mg/kg, po for 21 days by immunohistochemistry analysis; assay type: functional, organism-based; conditions: dose 25-50 mg/kg, time 21.0 day
How it was run: (§3)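 SK-OV-3 xenografts in female BALB/c nude mice were dosed orally at 25 or 50 mg/kg in 0.5% CMC-Na for 21 days. Tumours were then snap-frozen in liquid nitrogen or fixed in 10% neutral-buffered formalin. Analysis used western blotting, H&E and immunohistochemistry on paraffin sections (Ki67, γ-H2AX).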

[16] = Toxicity in Balb/c nude mouse xenografted with human SKOV3 cells assessed as histological changes in heart at 25 to 50 mg/kg, po for 21 days by H and E staining based microscopic analysis; assay type: organism-based; conditions: in vivo, 504 h, dose 25-50 mg/kg, time 21 day; how it was run: as §3
[17] = AUC (0 to infinity) in Sprague-Dawley rat at 2 mg/kg, iv by LC/MS/MS analysis; assay type: ADME, organism-based; design: route intravenous, time infinity, dose 2 mg/kg; conditions: in vivo
[18] = Tmax in Sprague-Dawley rat at 2 mg/kg, iv by LC/MS/MS analysis; assay type: ADME, organism-based; conditions: in vivo
How it was run: (§4)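 Male Sprague-Dawley rats, 4 per group, dosed once orally at 10 mg/kg or intravenously at 2 mg/kg. Blood taken from the saphenous vein for plasma. Drug levels measured by LC-MS-MS, with parameters derived by noncompartmental analysis.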

[19] = Total plasma clearance in Sprague-Dawley rat at 2 mg/kg, iv by LC/MS/MS analysis; assay type: ADME, organism-based; how it was run: as §4
[20] = AUC (0 to infinity) in Sprague-Dawley rat at 10 mg/kg, po by LC/MS/MS analysis; assay type: ADME, organism-based; design: time infinity, route oral, dose 10 mg/kg; conditions: in vivo
[21] = Tmax in Sprague-Dawley rat at 10 mg/kg, po by LC/MS/MS analysis; assay type: ADME, organism-based; conditions: in vivo; how it was run: as §4
[22] = Half-life in Sprague-Dawley rat at 10 mg/kg, po by LC/MS/MS analysis; assay type: ADME, organism-based; conditions: in vivo; how it was run: as §4
[23] = Acute toxicity in SPF Kunming mouse assessed as mortality at 100 to 1000 mg/kg, po administered as single dose and measured upto 14 days post drug administration; assay type: organism-based; conditions: in vivo, 336 h, dose 100-1000 mg/kg, time <=14 day
SK-OV-3 [24] = assay: animal or person; conditions: Mus musculus, SK-OV-3, po, 504 h, read-out: INH

T1 sequence (P09874 whole entry): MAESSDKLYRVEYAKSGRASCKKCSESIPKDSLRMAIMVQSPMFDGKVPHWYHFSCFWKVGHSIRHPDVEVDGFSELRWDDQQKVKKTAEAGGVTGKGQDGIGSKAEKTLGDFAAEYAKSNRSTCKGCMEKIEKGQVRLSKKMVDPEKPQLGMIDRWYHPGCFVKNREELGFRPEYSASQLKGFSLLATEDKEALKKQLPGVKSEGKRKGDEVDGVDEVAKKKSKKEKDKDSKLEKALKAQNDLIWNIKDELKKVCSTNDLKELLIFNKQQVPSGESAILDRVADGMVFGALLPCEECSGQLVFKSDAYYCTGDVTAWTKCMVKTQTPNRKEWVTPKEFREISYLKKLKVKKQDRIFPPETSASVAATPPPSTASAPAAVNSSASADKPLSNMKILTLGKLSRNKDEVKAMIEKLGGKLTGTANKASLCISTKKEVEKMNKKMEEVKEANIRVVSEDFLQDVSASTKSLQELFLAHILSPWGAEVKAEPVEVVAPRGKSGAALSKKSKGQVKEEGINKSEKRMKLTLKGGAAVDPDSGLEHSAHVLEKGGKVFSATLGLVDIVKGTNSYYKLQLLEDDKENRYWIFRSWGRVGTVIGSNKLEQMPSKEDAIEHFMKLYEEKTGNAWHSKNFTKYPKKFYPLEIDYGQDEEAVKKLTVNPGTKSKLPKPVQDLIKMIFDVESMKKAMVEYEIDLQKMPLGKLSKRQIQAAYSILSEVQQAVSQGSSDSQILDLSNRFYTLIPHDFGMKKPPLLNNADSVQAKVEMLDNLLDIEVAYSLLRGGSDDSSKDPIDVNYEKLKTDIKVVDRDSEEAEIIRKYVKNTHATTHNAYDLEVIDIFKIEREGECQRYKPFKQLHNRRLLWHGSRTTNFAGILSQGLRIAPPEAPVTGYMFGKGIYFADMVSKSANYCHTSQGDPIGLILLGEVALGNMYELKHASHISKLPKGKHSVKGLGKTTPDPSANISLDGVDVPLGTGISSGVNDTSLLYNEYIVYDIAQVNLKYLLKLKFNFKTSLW
Sequence of Poly [ADP-ribose] polymerase 2 (Q9UGN5 whole entry): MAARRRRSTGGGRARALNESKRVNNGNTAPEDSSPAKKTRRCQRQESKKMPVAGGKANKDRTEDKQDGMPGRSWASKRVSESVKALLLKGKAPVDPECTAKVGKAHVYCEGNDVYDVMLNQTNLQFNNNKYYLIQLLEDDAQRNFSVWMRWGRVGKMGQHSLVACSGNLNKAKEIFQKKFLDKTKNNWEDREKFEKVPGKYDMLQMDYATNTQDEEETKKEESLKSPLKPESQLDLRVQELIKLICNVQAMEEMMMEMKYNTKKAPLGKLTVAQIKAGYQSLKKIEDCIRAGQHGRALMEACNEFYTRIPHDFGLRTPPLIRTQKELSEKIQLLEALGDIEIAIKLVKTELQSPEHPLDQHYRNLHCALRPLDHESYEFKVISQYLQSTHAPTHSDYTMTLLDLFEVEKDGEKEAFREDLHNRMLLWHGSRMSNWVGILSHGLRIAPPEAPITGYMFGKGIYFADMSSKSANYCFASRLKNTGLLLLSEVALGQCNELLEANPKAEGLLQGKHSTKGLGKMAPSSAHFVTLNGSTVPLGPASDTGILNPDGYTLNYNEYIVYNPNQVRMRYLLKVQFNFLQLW

COc1cc(/C=N/NC(N)=S)c(Br)c(Br)c1OC
inhibition at 20 µM (HepG2 [1]): 71.6%
inhibition at 20 µM (Caco-2): 59.6%
IC50 (HepG2 [2]): 4.6 µM
IC50 [3]: 0.0295 µM
IC50 [4]: > 1 µM
Ratio IC50 [5]: > 33.9
inhibition [6]: Active
inhibition [7]: Active
inhibition [8]: Active
Activity (SK-OV-3 [9]): Active
Activity (SK-OV-3 [10]): Active
fold change (FC) (SK-OV-3 [11]): 2.51
fold change (FC) (SK-OV-3 [12]): 3.04
Activity (SK-OV-3 [13]): Active
Activity (SK-OV-3 [14]): Active
Activity (SK-OV-3 [15]): Active
Activity [16]: Non-Toxic
AUC [17]: 886 nM·h
Tmax [18]: 4.8 min
clearance [19]: 5.32 L/h/kg
AUC [20]: 83.9 nM·h
Tmax [21]: 2.5 h
half-life [22]: 2.6 h
Activity [23]: Non-Toxic
inhibition in vivo at 25 mg/kg (SK-OV-3 [24]): 70%
